Active and inactive are the calls of the source. The calls are words filed in the database; no cut-off is given here.
Assays:
Rattus norvegicus = assay: Antithrombotic activity in HsdCpd:WU rat thrombosis model with venous stasis assessed as reduction in thrombus weight at 1 to 10 mg/kg, po dosed 90 mins before thrombus induction measured after 15 mins; format: functional, organism-based; settings: dose mg/kg 1-10, time 105.0 min
Procedure, shortened: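 Anesthetized rats, n = 6−10 per dose group. Compound in PEG/water/glycerol or vehicle given by gavage 90 min before induction. Two loose sutures placed on vena cava below left renal vein; thromboplastin 0.5 mg/kg iv into femoral vein, sutures tied after 15 s. Segment removed 15 min later and thrombus weighed.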

[1] = molecular target: Tissue-type plasminogen activator (Homo sapiens) (UniProt P00750); assay: Inhibition of purified human plasma tPA up to 20 uM using CH3SO2-DPhe-Gly-Arg-AMC substrate incubated for 30 mins by fluorescence based assay; settings: dose microM <=20, time 30.0 min
Tissue-type plasminogen activator (Homo sapiens), sequence (P00750 36-562 limits assumed): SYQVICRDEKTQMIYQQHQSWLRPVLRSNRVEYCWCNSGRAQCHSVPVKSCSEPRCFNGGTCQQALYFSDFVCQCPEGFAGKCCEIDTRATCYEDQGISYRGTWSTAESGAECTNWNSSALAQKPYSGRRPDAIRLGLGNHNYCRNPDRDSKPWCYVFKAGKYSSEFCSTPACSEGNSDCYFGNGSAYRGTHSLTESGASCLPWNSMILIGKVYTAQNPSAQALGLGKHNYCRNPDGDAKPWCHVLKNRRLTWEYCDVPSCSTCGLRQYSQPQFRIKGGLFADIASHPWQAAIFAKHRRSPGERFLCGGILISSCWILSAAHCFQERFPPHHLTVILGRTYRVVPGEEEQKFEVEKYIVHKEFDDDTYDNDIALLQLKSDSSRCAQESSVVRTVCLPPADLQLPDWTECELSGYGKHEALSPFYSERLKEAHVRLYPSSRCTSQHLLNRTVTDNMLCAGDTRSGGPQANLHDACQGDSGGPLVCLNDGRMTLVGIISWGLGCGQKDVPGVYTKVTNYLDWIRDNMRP
Procedure, shortened: (§1)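 Final levels: thrombin 0.02 nM; FXa 1.3 nM; FXIa 0.15 nM; plasmin 1.2 nM (substrate 50 μM); tPA 2 nM; kallikrein 0.2 nM; trypsin 0.1 nM; other AMC substrates 5 μM. FVIIa 0.5 pM coupled with tissue factor, factor X 12 nM, FXa substrate 50 μM.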

[2] = Half life in Wistar Hannover rat at 0.3 to 0.5 mg/kg, iv by LC-MS/MS analysis; format: ADME, organism-based; settings: in vivo, dose 0.3-0.5 mg/kg, time <=24 hrs
Procedure, shortened: (§2)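 Male Wistar Hannover rats, catheterized under isoflurane; one day later iv injection into lateral tail vein at 0.3 to 0.5 mg/kg in plasma containing 2% DMSO. Blood sampled via catheter from 0.033 to 24 h. Plasma precipitated with acetonitrile, analysed by LC-MS/MS (10 mM ammonium acetate pH 3.0/acetonitrile gradient). PK parameters calculated from plasma concentrations.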

[3] = molecular target: Plasma kallikrein (Homo sapiens) (UniProt P03952); assay: Inhibition of purified human plasma kallikrein up to 20 uM using H-Pro-Phe-Arg-AMC substrate incubated for 30 mins by fluorescence based assay; settings: dose microM <=20, time 30.0 min; procedure, shortened: as §1
Plasma kallikrein (Homo sapiens), sequence (P03952 20-390 limits assumed): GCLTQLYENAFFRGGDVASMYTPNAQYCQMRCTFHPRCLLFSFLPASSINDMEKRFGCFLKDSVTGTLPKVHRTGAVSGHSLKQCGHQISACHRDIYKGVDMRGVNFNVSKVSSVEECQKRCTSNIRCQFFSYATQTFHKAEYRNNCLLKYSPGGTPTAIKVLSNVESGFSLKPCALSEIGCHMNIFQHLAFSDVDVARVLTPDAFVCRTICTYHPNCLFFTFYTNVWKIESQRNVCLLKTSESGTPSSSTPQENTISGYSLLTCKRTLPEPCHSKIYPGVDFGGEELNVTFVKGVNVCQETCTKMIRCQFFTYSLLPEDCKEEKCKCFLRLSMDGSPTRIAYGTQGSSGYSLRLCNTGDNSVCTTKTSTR
Plasma kallikrein (Homo sapiens), sequence (P03952 391-638 limits assumed): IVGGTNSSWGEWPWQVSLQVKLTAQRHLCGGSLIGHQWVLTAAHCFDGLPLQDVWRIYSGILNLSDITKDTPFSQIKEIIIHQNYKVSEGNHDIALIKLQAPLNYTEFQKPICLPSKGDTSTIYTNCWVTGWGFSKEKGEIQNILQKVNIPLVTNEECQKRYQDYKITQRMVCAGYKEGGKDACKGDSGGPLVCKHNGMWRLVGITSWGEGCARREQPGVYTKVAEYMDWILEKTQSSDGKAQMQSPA

Plasma [4] = assay: Anticoagulation activity in human plasma assessed as drug level causing doubling of APTT incubated for 3 mins; format: functional; settings: 0.05 h
[5] = Clearance in Wistar rat hepatocytes at 1 uM incubated up to 90 mins by LC-MS/MS analysis; format: ADME, cell-based, Hepatocyte; settings: Wistar
Procedure, shortened: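 Fresh male Wistar rat hepatocytes, 1 × 10⁶ viable cells/mL, in Williams' medium E at 37 °C, pH 7.4, with 1 μM substrate and <1% acetonitrile. Samples at 2–90 min quenched in acetonitrile and analysed by LC-MS/MS.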

[6] = molecular target: T1, Nuclear receptor subfamily 1 group I member 2 (Homo sapiens, UniProt O75469); assay: Activation of human PXR expressed in human HepG2 cells; format: ADME, cell-based
T1 sequence (O75469 whole entry): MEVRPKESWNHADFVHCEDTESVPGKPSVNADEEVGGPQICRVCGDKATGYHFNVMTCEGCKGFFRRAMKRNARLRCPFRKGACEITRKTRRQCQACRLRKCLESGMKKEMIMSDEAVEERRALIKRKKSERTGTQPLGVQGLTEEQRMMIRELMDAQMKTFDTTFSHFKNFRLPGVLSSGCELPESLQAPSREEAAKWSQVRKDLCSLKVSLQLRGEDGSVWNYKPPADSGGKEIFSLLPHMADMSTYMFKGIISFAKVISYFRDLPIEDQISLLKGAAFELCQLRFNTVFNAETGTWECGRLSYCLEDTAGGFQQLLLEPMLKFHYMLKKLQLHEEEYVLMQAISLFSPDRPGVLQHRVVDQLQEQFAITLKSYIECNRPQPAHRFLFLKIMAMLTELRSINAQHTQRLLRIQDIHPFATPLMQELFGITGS
Procedure, shortened: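 HepG2 cells transiently co-transfected with human PXR and a luciferase reporter under the human CYP3A4 promoter, 48 h before readout. 24 h after seeding, 1:3 serial dilutions (2 nM to 50 μM, 0.5% DMSO) added. Luminescence normalized to rifampicin (100%) and DMSO (0%). MEC is the lowest concentration raising signal above 4-fold SD of DMSO background.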

[7] = Blood clearance in Wistar Hannover rat at 0.3 to 0.5 mg/kg, iv by LC-MS/MS analysis; format: ADME, organism-based; settings: whole blood, dose 0.3-0.5 mg/kg, time <=24 hrs; procedure, shortened: as §2
Plasma [8] = assay: Anticoagulation activity in human plasma assessed as drug level causing doubling of prothrombin time incubated for 3 mins; format: functional; settings: 0.05 h
Procedure, shortened: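 Citrated human plasma (0.11 M citrate 1:9, spun ~4000g 15 min) incubated with compound at 37 °C for 3 min. Clotting started with thromboplastin and time to coagulation recorded. Value is the concentration doubling clotting time (PT or aPTT).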

[9] = Tmax in orally dosed healthy human; format: ADME, organism-based; settings: in vivo, po
[10] = Toxicity in HsdCpd:WU rat model of arteriovenous shunt model assessed as prolongation of bleeding time at 0.6 to 6 mg/kg/hr, iv; format: organism-based; settings: in vivo, dose 0.6-6 mg/kg/hr

- inhibition [1]: inactive
- half-life [2]: 1.4 h
- inhibition [3]: inactive
- CLhep predicted at 1 µM [5]: 31.7 mL/min/kg
- MEC [6]: 1.9 µM
- clearance [7]: 51.7 mL/min/kg
- Tmax [9]: 0.75 h
SMILES: COc1cc(C(=O)N2C[C@H](C)OC[C@@H]2CCO)cc2nc(N[C@H](CF)c3cccc(Cl)c3)oc12
- Activity (Rattus norvegicus): Dose-dependent effect
- 2aPTT (Plasma [4]): 0.7 µM
- 2PT (Plasma [8]): 1.1 µM
- fold change (FC) [10]: < 2

From ChEMBL document CHEMBL4665889, “Design, Synthesis, and Pharmacological Characterization of a Neutral, Non-Prodrug Thrombin Inhibitor with Good Oral Pharmacokinetics” (J Med Chem, 2020)
